Shown are actives, neighbours in structure and some others; about 4.3% of the full set was active somewhere.
OX1R antag-1 = blocks the human orexin 1 receptor; O43613; OX1R-expressing cells, FRET antagonist read-out; inhibition, % at 6.6 µM; 1.8% of 330,000 active; in the data active = inhibition mostly above about 38%, no sharp cut-off; inactive = mostly below about 40%;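 also: 0% = agonist challenge alone and 100% = reference antagonist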
OX1R antag-2 = human HCRTR1 antagonism; O43613; CHO/OX1R cells, Fluo-8 calcium fluorescence, orexin A; inhibition, % at 5 µM; 0.43% of 330,000 active;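 active = inhibition above its plate's threshold, mean inhibition of all tested compounds on the plate plus 3 SD, cut at about 37% in these data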;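 also: 0% = orexin A challenge wells and 100% = SB-334867-A antagonist wells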
TAAR1 antag = antagonists of human TAAR1; Q96RJ0; CHO RD-HGA16 TAAR1, Fluo-8 calcium fluorescence, antagonist; inhibition, % at 3 µM; 1.5% of 360,000 active;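 active = inhibition above a per-plate cutoff, the mean inhibition of test compounds on that plate plus 3 SD, cut at about 49% in these data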;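 also: 0% = DMSO plus EC80 beta-PEA response and 100% = DMSO alone without agonist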
Target sequence (Q96RJ0 whole entry, looked up): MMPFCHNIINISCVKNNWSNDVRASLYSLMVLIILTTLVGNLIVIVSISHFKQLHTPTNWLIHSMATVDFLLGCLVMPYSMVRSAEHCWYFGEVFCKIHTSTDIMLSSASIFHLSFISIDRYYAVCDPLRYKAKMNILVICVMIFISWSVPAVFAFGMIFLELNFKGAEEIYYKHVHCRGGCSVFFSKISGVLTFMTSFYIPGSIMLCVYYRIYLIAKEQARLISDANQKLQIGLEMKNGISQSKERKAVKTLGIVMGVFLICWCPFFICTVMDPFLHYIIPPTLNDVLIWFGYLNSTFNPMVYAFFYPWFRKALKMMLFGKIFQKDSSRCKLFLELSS
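Assay system: RD-HGA16 CHO cells with stable hTAAR1 and Gα16 / Reagent: EC80 β-phenethylamine stimulus / Doses: 3 µM, single point / Timing: dye loading 75 min at 37 °C, then 30 min room temperature / Measured by: Fluo-8 intracellular calcium dye fluorescence, real-time kinetic reads / Controls: vehicle wells and EC80 agonist wells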
GalR3 antagonist = blocks the human galanin receptor 3. inhibition, % at 3 µM. 0.44% of 360,000 active. AID 651719. HEK293 GalR3-CNG cAMP membrane potential fluorescence; galR3 body fused to GalR1 C-terminus. O60755;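 active = inhibition above the screen-wide average plus 3 SD, cut at about 13% in these data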;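 also: forskolin and galanin both at EC90 stimulate the cells; cAMP rise reported by CNG channel membrane potential dye signal; 0% = forskolin plus galanin with DMSO and 100% = forskolin alone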
Target sequence (O60755 1-299 limits assumed): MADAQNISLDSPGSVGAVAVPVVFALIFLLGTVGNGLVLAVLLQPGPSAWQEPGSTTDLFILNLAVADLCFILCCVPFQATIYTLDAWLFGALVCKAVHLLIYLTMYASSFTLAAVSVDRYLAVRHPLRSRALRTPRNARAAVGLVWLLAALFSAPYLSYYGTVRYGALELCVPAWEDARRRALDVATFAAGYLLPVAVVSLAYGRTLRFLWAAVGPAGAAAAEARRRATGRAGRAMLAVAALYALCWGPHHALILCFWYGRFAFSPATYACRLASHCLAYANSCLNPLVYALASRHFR
CHO parental Ca = counter-screen for OX1R antagonists: effect in parental CHO cells; parental CHO-K1, ATP-induced calcium, Fluo-8 fluorescence; inhibition, % at 5.6 µM; 0.63% of 330,000 active; AID 463079;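 active = inhibition above that plate's mean sample inhibition plus 3 SD, cut at about 26% in these data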;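 also: 0% = ATP-challenged DMSO wells and 100% = DMSO wells without ATP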
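Assay system: untransfected parental CHO cell line. Also added: ATP agonist challenge. Dosing: one dose, 5.6 µM nominal. Measured by: Fluo-8 fluorescence. Read-out: % inhibition. Benchmarks: ATP wells versus no-ATP DMSO wells. Repeats: no replicates.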
TAAR1 agonist = human TAAR1 agonism; Q96RJ0; CHO RD-HGA16 TAAR1, Fluo-8 calcium fluorescence; vehicle wells 0%, saturating PEA agonist 100%; activation, % at 3 µM; 0.99% of 360,000 active; AID 624467;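 active = activation above the mean activation of all test compounds in the run plus 3 SD, cut at about 38% in these data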
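Test system: RD-HGA16 (CHO) cells co-expressing Gα16 and hTAAR1 / Benchmarks: DMSO vehicle as 0%, PEA at EC100 as 100% / Repeats: no replicates (n 1) / Measure: % activation from peak over basal fluorescence ratio, DMSO-to-PEA scaled / Timing: 17-24 h plating, Fluo-8 75 min 37 °C, 30 min RT / Technique: kinetic Fluo-8 calcium fluorescence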
TAAR1 ag conf = confirmation of human TAAR1 agonists; AID 651783; activation, % at 3 µM; shares compounds with TAAR1 agonist; CHO RD-HGA16 TAAR1, Fluo-8 calcium fluorescence; scaled: DMSO 0%, maximal phenethylamine 100%; 82% of 2,400 active;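 active = activation above a cutoff set at the run's mean compound activation plus 3 SD, cut at about 39% in these data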
Ga16 ag counter = nonselective agonist in parental cells, TAAR1 agonist counter-screen; shares compounds with TAAR1 agonist; CHO-Ga16 parental, Fluo-8 calcium fluorescence; normalized to maximal ATP response, DMSO zero; activation, % at 3 µM; 50% of 2,400 active; AID 651787;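 active = activation above the run cutoff, the mean activation over all tested wells plus 3 SD, cut at about 12% in these data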;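 also: 0% = DMSO wells and 100% = maximal ATP response on the peak over basal ratio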
TAAR1 desens = counter-screen for human TAAR1 agonists: agonists that desensitize TAAR1. shares compounds with TAAR1 agonist. CHO RD-HGA16 hTAAR1, Fluo-8 calcium, beta-PEA response inhibition. inhibition, % at 3 µM. 46% of 2,400 active;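 active = inhibition above the run cutoff, the mean inhibition of all test compounds plus 3 SD, cut at about 49% in these data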;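 also: beta-PEA stimulus applied at its EC80; loss of beta-PEA calcium signal after compound pretreatment read as receptor desensitization; 0% = DMSO with beta-PEA at EC80 and 100% = DMSO alone without agonist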
Ga16 antag count = nonselective Ga16 antagonist in TAAR1 agonist counter-screen | shares compounds with TAAR1 agonist | CHO-Ga16 ATP-induced calcium, Fluo-8 fluorescence | inhibition, % at 3 µM | 39% of 2,400 active | AID 651952;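 active = inhibition above the plate's mean compound inhibition plus 3 SD, computed per plate, cut at about 22% in these data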;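 also: 0% = EC80 ATP with DMSO and 100% = DMSO wells without ATP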
Numbers without * were called inactive; . = no result shown.

SMILES | OX1R antag-1 | OX1R antag-2 | TAAR1 antag | GalR3 antagonist | CHO parental Ca | TAAR1 agonist | TAAR1 ag conf | Ga16 ag counter | TAAR1 desens | Ga16 antag count
COc1ccccc1OCCn1nnc2ccccc21 | 10.2 | -2.5 | -17.6 | -8.3 | -8.9 | 1.4 | . | . | . | .
O=C(O)C1CC=C(Cl)CC1C(=O)NCC1OCCc2ccccc21 (configuration not stated) | 8.1 | -16.6 | . | 1.2 | -6.3 | . | . | -0.4 | . | 1.9
Cc1cccc2nc3c(nc12)CCCC3 | 0.1 | -17.9 | 3.9 | -5.2 | -6.6 | -0.6 | . | . | . | .
Cc1sc2c3ccsc3ccc2[n+]1C | 15.2 | -2.8 | 1.5 | -8.8 | 7.0 | 26.0 | . | . | . | .
COc1ccc(-c2cc(C3CCN(Cc4cccc(C(F)(F)F)c4)CC3)[nH]n2)cc1 | 9.0 | -34.5 | -25.8 | -4.8 | -29.1 | 10.7 | . | . | . | .
CN1CCN(c2ccc(NC(=O)COc3ccccc3[N+](=O)[O-])cc2)CC1 | 58.2 | -21.1 | -0.2 | 0.1 | -21.8 | 12.8 | . | . | . | .
Cc1ccc(NC(=O)c2ccc(-n3cccn3)c([N+](=O)[O-])c2)cc1 | 16.7 | -14.6 | 20.9 | -1.0 | 4.1 | 12.5 | . | . | . | .
O=C(COC(=O)c1ccc(O)cc1)Nc1ccc(OC(F)F)cc1 | 15.1 | 6.7 | 3.4 | -3.1 | 15.2 | 66.2* | 49.0* | 7.2 | 29.4 | 16.4
O=[N+]([O-])c1cc(/C=N\Nc2nc(-c3ccccc3)cs2)ccc1O | -0.2 | 4.3 | 35.7 | -5.2 | -29.0 | 69.4* | 44.3* | 53.3* | 37.3 | 28.9*
Cn1c(=O)c2[nH]c(CCCCCc3nc4ccccc4[nH]3)nc2n(C)c1=O | . | . | 12.1 | -5.6 | . | 0.1 | . | . | . | .
COc1ccccc1NS(=O)(=O)c1cccc(NC(=O)Nc2ccc(Cl)cc2)c1 | 51.8* | 50.9* | 76.2* | -5.0 | 81.9* | 56.2* | 45.9* | 19.2* | 93.0* | 58.0*
O=c1nc(N2CCCC2)nc(Nc2ccccc2)[nH]1 | 3.7 | -11.0 | . | -5.0 | -1.2 | . | . | 3.2 | . | 4.7
Cc1cc(C)c(C(=O)OCC(=O)NC(=O)c2ccccc2)c(C)c1 | 19.2 | -30.0 | 69.6* | 0.7 | -12.8 | 58.5* | 6.3 | 6.5 | 45.6 | 34.0*
CN1CCN(C2=Cc3ccccc3Sc3cc(F)c(Cl)cc32)CC1 | 7.8 | -13.5 | 1.6 | -12.4 | -6.4 | 45.5* | 37.7* | 16.4* | 18.8 | 24.5*
COC(=O)[C@]12C[C@H](CC(=O)NCc3cccc(C(F)(F)F)c3)C(=O)N(Cc3ccccc3)C1=C[C@H](C(C)C)O[C@@H]2C1CC1 | . | . | -20.2 | -5.1 | . | -0.8 | . | . | . | .
COc1cccc(C(=O)N[C@H](C(=O)N2CCC[C@H]2C(=O)NCCc2ccccc2Cl)C(C)C)c1 | . | . | 77.6* | -5.4 | . | 71.2* | 85.1* | 3.6 | 94.6* | 7.6
COc1ccc(NC(=O)N2CCN(c3cccc(C(F)(F)F)c3)CC2)cc1 | 19.5 | 8.3 | 94.4* | -5.9 | 27.3 | 89.1* | 7.9 | 11.1 | 20.7 | 24.3*
Cc1ccc(CN(C)C(=O)COC(=O)CSc2ccc([N+](=O)[O-])cc2)cc1 | 25.0 | -11.9 | -14.8 | -1.8 | -11.6 | -0.6 | . | . | . | .
c1ccc(CCNc2c3c(nc4ncnn24)CCC3)cc1 | 13.0 | -6.2 | 9.0 | -6.8 | -2.6 | 62.2* | 89.8* | 6.6 | 37.8 | 6.3
N#Cc1cc(C(=O)c2cc(F)ccc2O)cn(-c2nccs2)c1=O | -0.5 | 28.0 | 67.9* | -0.8 | 36.9* | 104.8* | 90.7* | 112.4* | 67.2* | 74.4*
C[C@H](NC(=O)c1[nH]cnc1C(=O)N[C@H](C)c1ccccc1)c1ccccc1 | 1.0 | -11.7 | 24.5 | -2.1 | -23.4 | 46.7* | 41.5* | 9.9 | 16.5 | 6.3
CCOc1ccc(NS(=O)(=O)c2ccc(C(=O)N3CCCCC3)cc2)cc1 | -0.2 | 5.3 | 42.3 | -2.5 | 10.0 | 67.0* | 66.1* | 45.2* | 38.9 | 35.0*
CCCOc1ccc(C(=O)NNC(=S)NC(=O)c2ccco2)cc1 | 19.2 | 86.3* | 105.1* | -4.5 | 70.0* | 156.4* | 147.2* | 119.3* | 103.6* | 71.6*
Cn1c(=O)c(NCCO)c2c3c(cccc31)C(=O)c1ccccc1-2 | 73.6 | 103.2* | 57.7* | 0.6 | 96.2* | 285.0* | 51.5* | 157.8* | 37.1 | 48.2*
C/C(=N\NC(=O)c1nnn(-c2nonc2N)c1-c1ccc2c(c1)OCO2)c1ccc(C)cc1 | 28.0 | 2.4 | 79.9* | -10.8 | -3.1 | 124.9* | 126.6* | 94.0* | 83.3* | 63.7*
SMILES | OX1R antag-1 | OX1R antag-2 | TAAR1 antag | GalR3 antagonist | CHO parental Ca | TAAR1 agonist | TAAR1 ag conf | Ga16 ag counter | TAAR1 desens | Ga16 antag count
Nc1nc(-c2ccccc2)cn1/N=C/c1ccccc1 | 6.3 | -26.4 | 29.7 | -5.2 | -14.6 | 61.5* | 93.1* | 5.4 | 70.1* | 9.7
O=C(Nc1ccc2nc3n(c(=O)c2c1)CCCCC3)C(=O)N1CCN(c2ccccc2)CC1 | 4.8 | -30.0 | -17.1 | . | -17.9 | 1.7 | . | . | . | .
COc1ccccc1Nc1nc(NCc2ccco2)c2ccccc2n1 | 13.9 | -10.2 | -36.0 | -2.2 | -0.7 | -0.1 | . | . | . | .
CCOC(=O)NC(C(Cl)(Cl)Cl)S(=O)(=O)c1ccccc1 (configuration not stated) | -1.0 | -11.5 | -5.1 | -3.2 | -5.8 | 1.9 | . | . | . | .
CC1=CC2=NC(=O)/C(=C\c3cc(C)n(-c4cccc(Cl)c4)c3C)C(=N)N2O1 | 10.8 | -7.4 | -6.2 | -8.3 | -10.5 | -2.4 | . | . | . | .
C=CCC[C@H](Cc1ccc(F)cc1)C(=O)OC[C@H](Cc1c[nH]c2ccccc12)NC(=O)[C@@H](CC=C)CC(=O)N[C@@H](CO)Cc1ccccc1 | 11.9 | -3.8 | 2.2 | -6.2 | 0.5 | 3.8 | . | . | . | .
CCOc1ccc(C(=O)N[C@H](C(=O)N2CCN(c3ncccn3)CC2)C(C)C)cc1 | . | . | -7.6 | 4.5 | . | 3.6 | . | . | . | .
COc1ccc(NC(=O)N2CCc3ccccc3C2)cc1 | . | . | -11.3 | 4.3 | . | 51.7* | 46.7* | 0.7 | -2.0 | -3.1
O=C(N[C@H](Cc1ccccc1)C(=O)NCCCc1ccccc1)[C@H]1O[C@@H](n2ccc(=O)[nH]c2=O)[C@H](O)[C@@H]1O | . | . | 7.1 | -4.4 | . | 2.0 | . | . | . | .
Fc1ccccc1-c1nc(-c2ccc(-c3nn[nH]n3)cc2)no1 | -7.4 | 2.9 | 38.5 | -3.4 | 8.8 | 51.0* | 27.5 | 15.8* | 42.4 | 18.7
Cc1sc2ccc3sccc3c2[n+]1C | 4.5 | 12.6 | 12.9 | -8.0 | 8.4 | 48.1* | 13.9 | 7.7 | 11.2 | 10.3
